Laboratory results as given in ChEMBL document CHEMBL4020827, “Targeting Multiple Effector Pathways in Pancreatic Ductal Adenocarcinoma with a G-Quadruplex-Binding Small Molecule” (J Med Chem, 2018).

Legend:
[1] = system: MIA PaCa-2; assay: Effect on TEAD2 gene expression in human MIAPaCa2 cells at 400 nM after 6 hrs by RNA sequence analysis relative to control; type: functional
Outline: (§1)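 RNA-seq: cells seeded overnight in 60 mm plates (PANC-1 0.35 x 10^6, MIA PaCa-2 1.5 x 10^6 cells/well), then exposed to 400 nM compound for 6 or 24 h against untreated controls. Cell lines mycoplasma-free by RNA-capture ELISA and STR-profiled. Differentially expressed genes called at FDR < 0.1.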

[2] = system: MIA PaCa-2; assay: Effect on PIK3R2 gene expression in human MIAPaCa2 cells at 400 nM after 6 hrs by RNA sequence analysis relative to control; type: functional
[3] = system: PANC-1; assay: Effect on MAPK9 gene expression in human PANC1 cells at 400 nM after 6 hrs by RNA sequence analysis relative to control; type: functional
[4] = Solubility of the compound in saline; type: physicochemical
[5] = system: MIA PaCa-2; assay: Effect on CBFA2T3 gene expression in human MIAPaCa2 cells at 400 nM after 6 hrs by RNA sequence analysis relative to control; type: functional
Outline: (§2)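 PANC-1 (0.35 x 10^6) or MIA PaCa-2 (1.5 x 10^6) cells seeded overnight in 60 mm plates, then exposed to 400 nM compound for 6 or 24 h; untreated cells as controls. Cells were mycoplasma-free and STR-certified. Differential expression by RNA-seq, called at FDR < 0.1.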

[6] = system: MIA PaCa-2; assay: Effect on GLI4 gene expression in human MIAPaCa2 cells at 400 nM after 24 hrs by RNA sequence analysis relative to control; type: functional; outline: as §2
[7] = system: PANC-1; assay: Effect on MAPK11 gene expression in human PANC1 cells at 400 nM after 24 hrs by RNA sequence analysis relative to control; type: functional
[8] = system: MIA PaCa-2; assay: Effect on PFKFB4 gene expression in human MIAPaCa2 cells at 400 nM after 6 hrs by RNA sequence analysis relative to control; type: functional
[9] = system: MIA PaCa-2; assay: Effect on GLI1 gene expression in human MIAPaCa2 cells at 400 nM after 24 hrs by RNA sequence analysis relative to control; type: functional; outline: as §2
[10] = Toxicity in iv dosed CD-1 nude mouse assessed as death measured up to 72 hrs; type: organism-based; settings: in vivo
Outline: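 CD1 nude mice, two per group, given single IV doses in saline (10, 20, 30, 35, 40, 45, 50 and 60 mg/kg), with repeat dosing weekly. Watched for adverse effects for up to 72 h. Tolerated dose taken as highest cohort in which all mice survived without observed ill-effects.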

[11] = system: PANC-1; assay: Effect on SHANK2 gene expression in human PANC1 cells at 400 nM after 6 hrs by RNA sequence analysis relative to control; type: functional; outline: as §1
[12] = system: PANC-1; assay: Effect on FASN gene expression in human PANC1 cells at 400 nM after 6 hrs by RNA sequence analysis relative to control; type: functional; outline: as §2
[13] = system: PANC-1; assay: Effect on TEAD2 gene expression in human PANC1 cells at 400 nM after 6 hrs by RNA sequence analysis relative to control; type: functional; outline: as §1
[14] = system: MIA PaCa-2; assay: Effect on SMO gene expression in human MIAPaCa2 cells at 400 nM after 24 hrs by RNA sequence analysis relative to control; type: functional; outline: as §1
[15] = system: PANC-1; assay: Effect on IQSEC1 gene expression in human PANC1 cells at 400 nM after 24 hrs by RNA sequence analysis relative to control; type: functional; outline: as §2
[16] = system: PANC-1; assay: Effect on PRKCZ gene expression in human PANC1 cells at 400 nM after 24 hrs by RNA sequence analysis relative to control; type: functional; outline: as §1
[17] = system: PANC-1; assay: Effect on PARD6A gene expression in human PANC1 cells at 400 nM after 24 hrs by RNA sequence analysis relative to control; type: functional
[18] = system: PANC-1; assay: Effect on PIK3R2 gene expression in human PANC1 cells at 400 nM after 6 hrs by RNA sequence analysis relative to control; type: functional
[19] = system: MIA PaCa-2; assay: Effect on CTBP1 gene expression in human MIAPaCa2 cells at 400 nM after 24 hrs by RNA sequence analysis relative to control; type: functional; outline: as §2
[20] = system: PANC-1; assay: Effect on AKT1 gene expression in human PANC1 cells at 400 nM after 24 hrs by RNA sequence analysis relative to control; type: functional; outline: as §2
[21] = system: MIA PaCa-2; assay: Effect on PFKL gene expression in human MIAPaCa2 cells at 400 nM after 24 hrs by RNA sequence analysis relative to control; type: functional
[22] = system: MIA PaCa-2; assay: Effect on PARD6A gene expression in human MIAPaCa2 cells at 400 nM after 24 hrs by RNA sequence analysis relative to control; type: functional
[23] = system: PANC-1; assay: Effect on GLI2 gene expression in human PANC1 cells at 400 nM after 24 hrs by RNA sequence analysis relative to control; type: functional; outline: as §2
[24] = system: PANC-1; assay: Effect on FASN gene expression in human PANC1 cells at 400 nM after 24 hrs by RNA sequence analysis relative to control; type: functional; outline: as §2
[25] = Selectivity ratio of IC50 for human MCF7 cells to IC50 for human MIAPaCa2 cells; type: functional
[26] = system: PANC-1; assay: Effect on SHC2 gene expression in human PANC1 cells at 400 nM after 24 hrs by RNA sequence analysis relative to control; type: functional; outline: as §1
[27] = system: MIA PaCa-2; assay: Effect on CBFA2T3 gene expression in human MIAPaCa2 cells at 400 nM after 24 hrs by RNA sequence analysis relative to control; type: functional; outline: as §2
[28] = system: MIA PaCa-2; assay: Antitumor activity against human MIAPaCa2 cells xenografted in CD-1 nude mouse assessed as tumor growth inhibition administered twice weekly for 4 weeks; type: functional, cell-based
Outline: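 Female CD-1 nude mice (2-3 months, 20−25 g) given 5 x 10^6 MIA PaCa-2 cells s.c. in right flank in RPMI + Matrigel; dosing began once tumors were established (~13 days, mean 0.05 cm3). Groups of eight received IV doses in saline, twice weekly for 28 days (8 doses), against a saline group. Tumors measured by calliper (length × width × height × π/6) every 3−4 days, to day 62; Student's t test.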

[29] = system: PANC-1; assay: Effect on SMO gene expression in human PANC1 cells at 400 nM after 6 hrs by RNA sequence analysis relative to control; type: functional; outline: as §1
[30] = system: PANC-1; assay: Effect on PFKL gene expression in human PANC1 cells at 400 nM after 24 hrs by RNA sequence analysis relative to control; type: functional
[31] = system: MIA PaCa-2; assay: Effect on ARF6 gene expression in human MIAPaCa2 cells at 400 nM after 6 hrs by RNA sequence analysis relative to control; type: functional; outline: as §2
[32] = system: PANC-1; assay: Effect on SMO gene expression in human PANC1 cells at 400 nM after 24 hrs by RNA sequence analysis relative to control; type: functional; outline: as §1
[33] = system: MIA PaCa-2; assay: Effect on mLST8 gene expression in human MIAPaCa2 cells at 400 nM after 24 hrs by RNA sequence analysis relative to control; type: functional; outline: as §1
[34] = system: PANC-1; assay: Effect on MAPK11 gene expression in human PANC1 cells at 400 nM after 6 hrs by RNA sequence analysis relative to control; type: functional
[35] = system: PANC-1; assay: Effect on ULK1 gene expression in human PANC1 cells at 400 nM after 6 hrs by RNA sequence analysis relative to control; type: functional; outline: as §1

`O=C1c2ccc3c4c(c(NCCN5CCCC5)cc(c24)C(=O)N1CCCN1CCOCC1)C(=O)N(CCCN1CCOCC1)C3=O` showed a log2FC [1] of -0.65, a log2FC [2] of -0.55 and a log2FC [3] of -0.28. The solubility [4] was greater than 10000 µg/mL, the log2FC [5] was -2.74 and the log2FC [6] was -1.85. For the same compound, the log2FC [7] was -1.6, the log2FC [8] was -1.02 and the log2FC [9] was -0.64. It also gave an MTD at 72 h [10] of 45 to 50 mg/kg, a log2FC [11] of -1.65 and a log2FC [12] of -0.73. The log2FC [13] was -0.22, the log2FC [14] was -1.21 and the log2FC [15] was -0.5. For the same compound, the log2FC [16] was -1.23, the log2FC [17] was -1.41 and the log2FC [18] was -0.45. It also gave a log2FC [19] of -1.17, a log2FC [20] of -1.04 and a log2FC [21] of -1.18. The log2FC [22] was -1.4, the log2FC [23] was 0.38 and the log2FC [24] was -0.7. For the same compound, the “Ratio IC50” value [25] was greater than 20, the log2FC [26] was -1.47 and the log2FC [27] was -2.86. For the same compound, the TGI [28] was “Dose-dependent effect”, the log2FC [29] was -0.92 and the log2FC [30] was -0.98. The log2FC [31] was -0.89, the log2FC [32] was -0.82 and the log2FC [33] was -1.28. It also gave a log2FC [34] of -0.38 and a log2FC [35] of 0.19.
